In test [1] the target is T1, Histone H4K20me3 peptide 14-25 (Homo sapiens, UniProt P62805).
T1 chain: GGAKRHRK(Me3)VLRD
Nature of the test: ITC.

Test [2] deals with T2, Histone H4K20me2 peptide 14-25 (Homo sapiens, UniProt P62805).
T2 chain: GGAKRHRK(Me2)VLRD
Nature of the test: ITC.

The subject of test [3] is chromatin. As to the kind of experiment: Small-scale biochemical fractionation: ORC chromatin association. It counts as cell-based, human. To be noted: cells stably expressing ORC1 protein, in comparison to hORC1; Western blot.
In test [4] the test system is ORC components (ORC2, ORC3 and ORC5). As to the kind of experiment: Affinity purification of FLAG-ORC1 complexes from U2OS cells. Type of test: cell-based, human. To be noted: vs wild-type ORC1, Western blot.
For test [5] the test system is unchanged. As to the kind of experiment: Affinity purification of FLAG-ORC1 complexes from HT1080 cells. Type of test: cell-based, human. Particulars: vs wild-type ORC1, Western blot.
In test [6] the test system is WI38 cells. Nature of the test: Cell-cycle profile of WI38 cells by flow cytometry. It counts as cell-based, human. To be noted: WI38 primary fibroblast, relative to wild-type hORC1. The method in brief:
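WI38 cells transiently expressing GFP plus wild-type ORC1 or an H4K20me2-binding-pocket point mutant (Y64A or W88A). Cell-cycle profile determined by flow cytometry, gating on GFP-positive cells so that only transfected cells are scored. Percentage of cells in each cell-cycle phase and the S/G1 ratio are calculated per transfection. Two experiments, s.d. reported.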

Where no end group is shown, it is not given here.

B1: ORC1 BAH domain (hORC1BAH) 1-185 (protein)
chain: MAHYPTRLKTRKTYSWVGRPLLDRKLHYQTYREMCVKTEGCSTEIHIQIGQFVLIEGDDDENPYVAKLLELFEDDSDPPPKKRARVQWFVRFCEVPACKRHLLGRKPGAQEIFWYDYPACDSNINAETIIGLVRVIPLAPKDVVPTNLKNEKTLFVKLSWNEKKFRPLSSELFAELNKPQESAAK
As to B1, the Kd in test [1] was found to be 40 µM.

B2: ORC1 BAH domain (mORC1BAH) 9-170 (protein)
chain: KTRQTFSWVGRPLPNRKQFQQMYREICMKINDGSEIHIKVGQFVLIQGEDNKKPYVAKLIELFQNGAEVPPKKCARVQWFVRFLEIPVSKRHLLGRSPPAQEIFWYDCSDWDNKINVETIIGPVQVVALAPEEVIPVDQKSEETLFVKLSWNKKDFAPLPPE
Take B2: in test [2], the Kd came out at 9.6 µM.

B3: hORC1Y64A: H4K20me2-binding pocket mutant Y64A of human ORC1 (protein, UniProt Q13415 1-861, looked up, variant Y64A)
Origin recognition complex …: MAHYPTRLKTRKTYSWVGRPLLDRKLHYQTYREMCVKTEGCSTEIHIQIGQFVLIEGDDDENPAVAKLLELFEDDSDPPPKKRARVQWFVRFCEVPACKRHLLGRKPGAQEIFWYDYPACDSNINAETIIGLVRVIPLAPKDVVPTNLKNEKTLFVKLSWNEKKFRPLSSELFAELNKPQESAAKCQKPVRAKSKSAESPSWTPAEHVAKRIESRHSASKSRQTPTHPLTPRARKRLELGNLGNPQMSQQTSCASLDSPGRIKRKVAFSEITSPSKRSQPDKLQTLSPALKAPEKTRETGLSYTEDDKKASPEHRIILRTRIAASKTIDIREERTLTPISGGQRSSVVPSVILKPENIKKRDAKEAKAQNEATSTPHRIRRKSSVLTMNRIRQQLRFLGNSKSDQEEKEILPAAEISDSSSDEEEASTPPLPRRAPRTVSRNLRSSLKSSLHTLTKVPKKSLKPRTPRCAAPQIRSRSLAAQEPASVLEEARLRLHVSAVPESLPCREQEFQDIYNFVESKLLDHTGGCMYISGVPGTGKTATVHEVIRCLQQAAQANDVPPFQYIEVNGMKLTEPHQVYVQILQKLTGQKATANHAAELLAKQFCTRGSPQETTVLLVDELDLLWTHKQDIMYNLFDWPTHKEARLVVLAIANTMDLPERIMMNRVSSRLGLTRMCFQPYTYSQLQQILRSRLKHLKAFEDDAIQLVARKVAALSGDARRCLDICRRATEICEFSQQKPDSPGLVTIAHSMEAVDEMFSSSYITAIKNSSVLEQSFLRAILAEFRRSGLEEATFQQIYSQHVALCRMEGLPYPTMSETMAVCSHLGSCRLLLVEPSRNDLLLRVRLNVSQDDVLYALKDE
As for B3, in test [3], the “ORC1 enrichment at chromatin” value is listed as “considerably reduced”. Moreover, the “efficiency of affinity purification of ORC2, ORC3 and ORC5” value (“efficiency” below) in test [4] is listed as “equal to that observed with the wild-type protein”. Besides, the “efficiency” value in test [5] is reported as “equal to that observed with the wild-type protein”. In addition, in test [6], the S phase population result is “decreased S phase population” and the “S/G1 ratio (in words)” value is “lower S/G1 ratio”.

B4: hORC1W88A: H4K20me2-binding pocket mutant W88A of human ORC1 (protein, UniProt Q13415 1-861, looked up, variant W88A)
Origin recognition complex …: MAHYPTRLKTRKTYSWVGRPLLDRKLHYQTYREMCVKTEGCSTEIHIQIGQFVLIEGDDDENPYVAKLLELFEDDSDPPPKKRARVQAFVRFCEVPACKRHLLGRKPGAQEIFWYDYPACDSNINAETIIGLVRVIPLAPKDVVPTNLKNEKTLFVKLSWNEKKFRPLSSELFAELNKPQESAAKCQKPVRAKSKSAESPSWTPAEHVAKRIESRHSASKSRQTPTHPLTPRARKRLELGNLGNPQMSQQTSCASLDSPGRIKRKVAFSEITSPSKRSQPDKLQTLSPALKAPEKTRETGLSYTEDDKKASPEHRIILRTRIAASKTIDIREERTLTPISGGQRSSVVPSVILKPENIKKRDAKEAKAQNEATSTPHRIRRKSSVLTMNRIRQQLRFLGNSKSDQEEKEILPAAEISDSSSDEEEASTPPLPRRAPRTVSRNLRSSLKSSLHTLTKVPKKSLKPRTPRCAAPQIRSRSLAAQEPASVLEEARLRLHVSAVPESLPCREQEFQDIYNFVESKLLDHTGGCMYISGVPGTGKTATVHEVIRCLQQAAQANDVPPFQYIEVNGMKLTEPHQVYVQILQKLTGQKATANHAAELLAKQFCTRGSPQETTVLLVDELDLLWTHKQDIMYNLFDWPTHKEARLVVLAIANTMDLPERIMMNRVSSRLGLTRMCFQPYTYSQLQQILRSRLKHLKAFEDDAIQLVARKVAALSGDARRCLDICRRATEICEFSQQKPDSPGLVTIAHSMEAVDEMFSSSYITAIKNSSVLEQSFLRAILAEFRRSGLEEATFQQIYSQHVALCRMEGLPYPTMSETMAVCSHLGSCRLLLVEPSRNDLLLRVRLNVSQDDVLYALKDE
In the case of B4, the “ORC1 enrichment at chromatin” value in test [3] is listed as “considerably reduced”. Besides, the “efficiency” value in test [4] and in test [5] was “equal to that observed with the wild-type protein” in each case. Besides, the S phase population entry in test [6] is recorded as “decreased S phase population”. The “S/G1 ratio (in words)” value in test [6] is “lower S/G1 ratio”.

The values are drawn from article PMC3321094 (Nature, 2012).
